Assay results from ChEMBL document CHEMBL1212705, “Gene expression signatures and small-molecule compounds link a protein kinase to Plasmodium falciparum motility” (Nat Chem Biol, 2008).
The source made the active and inactive calls. No cut-off for these calls is given here.

How the values were obtained:
[1] = system: Plasmodium falciparum; assay: Antimicrobial activity against Plasmodium falciparum schizonts infected in human erythrocytes assessed as minimal effect on parasite cell cycle at 450 nM treated 24 hrs after release of ring stage by microscopy
[2] = system: Plasmodium falciparum; assay: Binding affinity to Plasmodium falciparum CDPK1 at 2.5 mM by LC/MS/MS analysis
Outline: (§1)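 P. falciparum parasite lysate was incubated with agarose-immobilized inhibitor and washed extensively. Retained proteins were eluted with urea, resolved by SDS-PAGE and identified by LC/MS/MS. In a competition arm, free inhibitor (2.5 mM) was added to the lysate before incubation with the beads under identical conditions.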

[3] = system: Plasmodium falciparum; assay: Antimicrobial activity against Plasmodium falciparum schizonts infected in human erythrocytes assessed as minimal effect on parasite cell cycle at 450 nM treated 12 hrs after release of ring stage by microscopy
[4] = system: Plasmodium falciparum; assay: Binding affinity to Plasmodium falciparum PF14_0075 at 2.5 mM by LC/MS/MS analysis
Outline: as §1

[5] = system: Plasmodium falciparum; assay: Binding affinity to Plasmodium falciparum PFI0235w at 2.5 mM by LC/MS/MS analysis
Outline: as §1

[6] = Cytotoxicity against human HuH7 cells after 72 hrs by Cell Titer Glo assay; format: cell-based, Huh-7; conditions: read-out: ED50
Outline: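 Cells seeded at 250 per well in DMEM with 5% fetal bovine serum. Compound added the next day, followed by 72 h culture to match the parasite proliferation assay. Viability read by Cell Titer Glo luminescence.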

[7] = system: Toxoplasma gondii; assay: Antimicrobial activity against Toxoplasma gondii […] infected in african green monkey BSC1 cells assessed as parasite invasion at 6.25 uM after 48 hrs by microscopy relative to control; format: functional, BSC-1
[8] = system: Plasmodium falciparum; assay: Binding affinity to Plasmodium falciparum PF14_0186 at 2.5 mM by LC/MS/MS analysis
Outline: as §1

[9] = system: Plasmodium falciparum; assay: Binding affinity to Plasmodium falciparum PF10_0363 at 2.5 mM by LC/MS/MS analysis
Outline: as §1

[10] = system: Plasmodium falciparum; assay: Binding affinity to Plasmodium falciparum PFL1545c at 2.5 mM by LC/MS/MS analysis
Outline: as §1

[11] = system: Plasmodium falciparum; assay: Binding affinity to Plasmodium falciparum PFI0875w at 2.5 mM by LC/MS/MS analysis
Outline: as §1

[12] = system: Plasmodium falciparum; assay: Binding affinity to Plasmodium falciparum PF13_0116 at 2.5 mM by LC/MS/MS analysis
Outline: as §1

[13] = system: Plasmodium falciparum; assay: Binding affinity to Plasmodium falciparum PF14_0393 at 2.5 mM by LC/MS/MS analysis
Outline: as §1

[14] = Cytotoxicity against human HeLa cells after 72 hrs by Cell Titer Glo assay; format: cell-based; conditions: read-out: ED50
Outline: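 Cells were seeded at 250 per well in DMEM with 5% FBS in 1,536-well plates, and compound was added the next day. Culture ran 72 h, matching the parasite proliferation assay. Viability was read by Cell Titer Glo luminescence, and EC50 was derived.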

[15] = system: Plasmodium falciparum; assay: Binding affinity to Plasmodium falciparum PF11_0037 at 2.5 mM by LC/MS/MS analysis
Outline: as §1

[16] = system: Plasmodium falciparum; assay: Binding affinity to Plasmodium falciparum PF14_0517 at 2.5 mM by LC/MS/MS analysis
Outline: as §1

[17] = system: Plasmodium falciparum; assay: Binding affinity to Plasmodium falciparum PFI1680w at 2.5 mM by LC/MS/MS analysis
Outline: as §1

[18] = Inhibition of GST-fused Plasmodium falciparum recombinant CDPK5 expressed in Escherichia coli Rosetta 2 assessed as inhibition of [gamma-33P]ATP incorporation into substrate peptide by scintillation counting
[19] = system: Plasmodium falciparum; assay: Binding affinity to Plasmodium falciparum PF14_0439 at 2.5 mM by LC/MS/MS analysis
Outline: as §1

[20] = system: Toxoplasma gondii; assay: Antimicrobial activity against Toxoplasma gondii […] infected in african green monkey BSC1 cells assessed as parasite invasion at 25 uM after 48 hrs by microscopy relative to control; format: functional, BSC-1
[21] = system: Plasmodium falciparum; assay: Binding affinity to Plasmodium falciparum PFE1155c at 2.5 mM by LC/MS/MS analysis
Outline: as §1

[22] = system: Plasmodium falciparum; assay: Antiplasmodial activity against chloroquine-resistant Plasmodium falciparum W2 after 72 hrs by SYBR green assay; format: functional, organism-based; conditions: W2, 72 h
Outline: (§2)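 Parasites grown in human O+ erythrocytes in RPMI with human serum and albumax. For the assay, serially diluted compounds were added to screening medium (RPMI, 4.16 mg/ml albumax) at 2.5% hematocrit and 0.3% parasitemia, then incubated 72 h in 93% N2/4% CO2/3% O2. DMSO served as baseline and uninfected erythrocytes as background. SYBR Green fluorescence was read at 520 nm to give EC50.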

[23] = system: Plasmodium falciparum; assay: Binding affinity to Plasmodium falciparum PF11_0191 at 2.5 mM by LC/MS/MS analysis
Outline: as §1

[24] = system: Plasmodium falciparum; assay: Binding affinity to Plasmodium falciparum PF10_0268 at 2.5 mM by LC/MS/MS analysis
Outline: as §1

[25] = Half life in BALB/c mouse 20 mg/kg single oral dose by LC/MS/MS analysis; conditions: in vivo
[26] = system: Plasmodium falciparum; assay: Binding affinity to Plasmodium falciparum PF13_0238 at 2.5 mM by LC/MS/MS analysis
Outline: as §1

[27] = system: Plasmodium falciparum; assay: Binding affinity to Plasmodium falciparum PF14_0359 at 2.5 mM by LC/MS/MS analysis
Outline: as §1

[28] = system: Plasmodium falciparum; assay: Upregulation of proteasome gene expression in Plasmodium falciparum at 460 nM after 48 hrs by microarray analysis; format: functional, organism-based
Outline: (§3)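 P. falciparum 3D7 was grown in human O+ erythrocytes. Heterogeneous, unsynchronized parasites were incubated with 460 nM compound for 24 or 48 h, then compared with untreated parasites on a full-genome microarray. Transcript changes were called by a statistical test.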

[29] = system: Plasmodium falciparum; assay: Upregulation of DNA replication gene expression in Plasmodium falciparum at 460 nM after 48 hrs by microarray analysis; format: functional, organism-based
Outline: as §3

[30] = system: Plasmodium falciparum; assay: Binding affinity to Plasmodium falciparum PFI0180w at 2.5 mM by LC/MS/MS analysis
Outline: as §1

[31] = system: Plasmodium falciparum; assay: Binding affinity to Plasmodium falciparum PFL0185c at 2.5 mM by LC/MS/MS analysis
Outline: as §1

[32] = system: Plasmodium falciparum; assay: Antiplasmodial activity against pyrimethamine-resistant Plasmodium falciparum HB3 after 72 hrs by SYBR green assay; format: functional, organism-based; conditions: HB3, 72 h
Outline: as §2

[33] = system: Plasmodium falciparum; assay: Binding affinity to Plasmodium falciparum PF14_0541 at 2.5 mM by LC/MS/MS analysis
Outline: as §1

[34] = system: Plasmodium falciparum; assay: Binding affinity to Plasmodium falciparum PFF0160c at 2.5 mM by LC/MS/MS analysis
Outline: as §1

[35] = system: Plasmodium falciparum; assay: Binding affinity to Plasmodium falciparum PF14_0096 at 2.5 mM by LC/MS/MS analysis
Outline: as §1

[36] = system: Toxoplasma gondii; assay: Antimicrobial activity against Toxoplasma gondii […] infected in african green monkey BSC1 cells assessed as parasite invasion at 50 uM after 90 mins by microscopy relative to control
[37] = system: Plasmodium falciparum; assay: Binding affinity to Plasmodium falciparum PF14_0102 at 2.5 mM by LC/MS/MS analysis
Outline: as §1

[38] = system: Plasmodium falciparum; assay: Antiplasmodial activity against Plasmodium falciparum 3D7 after 72 hrs by SYBR green assay; format: functional, organism-based; conditions: 3D7, 72 h

SMILES: N[C@H]1CC[C@H](Nc2nc(Nc3ccc(C(=O)N4CCCCC4)cc3)c3ncn(-c4cccc(F)c4)c3n2)CC1 [PURFALCAMINE]
- Activity [1]: Active
- Activity [2]: Active
- Activity [3]: Active
- Activity [4]: inactive
- Activity [5]: inactive
- CC50 at 72 h [6]: 5480 nM
- Activity [7]: 20%
- Activity [8]: inactive
- Activity [9]: inactive
- Activity [10]: inactive
- Activity [11]: inactive
- Activity [12]: inactive
- Activity [13]: inactive
- CC50 at 72 h [14]: 7030 nM
- Activity [15]: inactive
- Activity [16]: inactive
- Activity [17]: inactive
- IC50 [18]: > 3500 nM
- Activity [19]: inactive
- Activity [20]: <=20%
- Activity [21]: inactive
- EC50 [22]: 179 nM
- Activity [23]: inactive
- Activity [24]: inactive
- half-life [25]: 3.1 h
- Activity [26]: inactive
- Activity [27]: inactive
- Activity [28]: Active
- Activity [29]: Active
- Activity [30]: inactive
- Activity [31]: inactive
- EC50 [32]: 178 nM
- Activity [33]: inactive
- Activity [34]: inactive
- Activity [35]: inactive
- Activity [36]: <=20%
- Activity [37]: inactive
- EC50 [38]: 230 nM
